A short description of test [1]: Her2 expression decrease, cell viability multiplex – SKBR3 breast tumor cells, AlphaScreen, ATP viability, primary screen (AID 461;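 active means Her2 level under about 52% in both replicate screens, with viability over 70% of control, limit read from the data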;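 on Her2 level: lower value means less Her2 protein in the cells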;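 on viability: percent of carrier control wells set as 100% viability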). Conditions: SKBR3 Her2 protein level, 18-24 h, measured here: SKBR3 viability, ATP luminescence, at 10 µM. A general note: Alpha assays give light when donor and acceptor beads are brought close together.
Test [2] has as its target Receptor tyrosine-protein kinase erbB-2 (Homo sapiens) (UniProt P04626). Described as above. Conditions: 18-24 h, at 10 µM, stronger effect = lower value.
The nature of test [3]: reduced viability of SK-BR-3 breast cancer cells – cell-based, 24 h, human, pilot screen (AID 572;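 active means viability at or below 10% of carrier control in both of two separate runs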;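 further: compound exposure lasted between 18 and 24 h rather than exactly 24 h; 100% = carrier-treated control wells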). As to conditions: SK-BR-3 viability, CellTiter-Glo luminescence, at 10 µM, stronger effect = lower value. On the technique in general: Cellular ATP, detected with luciferase, serves as a proxy for viable cell number.
Test [4] is described as follows: HUVEC growth inhibition – cell-based, human, primary screen (AID 575).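 Further: 100% = median of untreated cell wells with 0.1% DMSO on each plate.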 Conditions: HUVEC proliferation, CellTiter-Glo luminescence, 72 h; at 10 µM; stronger effect = lower value. The procedure, abridged: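 Assay system: Primary human umbilical vein endothelial cells | Quantity: 1250 cells per well | Medium: Supplemented EBM, 2% fetal bovine serum | Detection: CellTiter-Glo luminescence measuring cellular ATP | Read-out: % viability vs DMSO wells | Plate: Collagen-coated 384-well format | Times: 72 h exposure, 37 °C, 5% CO2, 30 min RT equilibration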

A short description of test [5]: H69AR cell proliferation blockers – human, duplicate replicates, primary screen (AID 580;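 active means viability at or under a set limit in both replicates, limit being median viability minus 3 SD, cut at about 48% in these data, passing the limit was not always enough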;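 further: 100% = mean luminescence of untreated wells and 0% = no signal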). Conditions: H69AR lung tumor cells viability, ATP luminescence, 72 h; at 10 µM; stronger effect = lower value.
A short description of test [6]: MRP1 drug-resistance reversers in H69AR cells – cell-based, doxorubicin co-treatment, pilot screen (AID 601;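 active means viability loss from added drug above about 55%, and viability with drug at most 40%, in both replicates, limit read from the data, passing the limit was not always enough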). Conditions: CellTiter-Glo, 72 h, at 10 µM; for differential viability (reversal): stronger effect = higher value.
A short description of test [7]: yeast transport mutant growth inhibition pilot in 384-well plates, post-Golgi transport modulator project (AID 636; in the data active means inhibition above about 31%). As to conditions: absorbance 615 nm, about 18 h, stronger effect = higher value.
Test [8] in a line: growth suppression of yeast trafficking mutant, preliminary HTS, modulators of trafficking downstream of Golgi apparatus project, 1536-format plate, OD 615 nm (AID 637; in the data active means inhibition above about 30%). As to conditions: yeast transport mutant growth, absorbance 615 nm, 18 h; stronger effect = higher value.
Where [9] appears, read: H69AR cells + 2 uM doxorubicin, measured here: viability with 2 uM doxorubicin, stronger effect = lower value.
The mark [10] stands for this setting: H69AR cells, compound alone cytotoxicity.

Each structure is given as a SMILES string. Activity calls are given as the source filed them.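 How the source made its calls, unless noted: active means viability at or below 30% in both replicate assays; inconclusive means viability at or below 30% in just one of the two assays; inactive means the rest.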

Chain of Receptor tyrosine-protein kinase erbB-2 (Homo sapiens) (P04626 whole entry, looked up): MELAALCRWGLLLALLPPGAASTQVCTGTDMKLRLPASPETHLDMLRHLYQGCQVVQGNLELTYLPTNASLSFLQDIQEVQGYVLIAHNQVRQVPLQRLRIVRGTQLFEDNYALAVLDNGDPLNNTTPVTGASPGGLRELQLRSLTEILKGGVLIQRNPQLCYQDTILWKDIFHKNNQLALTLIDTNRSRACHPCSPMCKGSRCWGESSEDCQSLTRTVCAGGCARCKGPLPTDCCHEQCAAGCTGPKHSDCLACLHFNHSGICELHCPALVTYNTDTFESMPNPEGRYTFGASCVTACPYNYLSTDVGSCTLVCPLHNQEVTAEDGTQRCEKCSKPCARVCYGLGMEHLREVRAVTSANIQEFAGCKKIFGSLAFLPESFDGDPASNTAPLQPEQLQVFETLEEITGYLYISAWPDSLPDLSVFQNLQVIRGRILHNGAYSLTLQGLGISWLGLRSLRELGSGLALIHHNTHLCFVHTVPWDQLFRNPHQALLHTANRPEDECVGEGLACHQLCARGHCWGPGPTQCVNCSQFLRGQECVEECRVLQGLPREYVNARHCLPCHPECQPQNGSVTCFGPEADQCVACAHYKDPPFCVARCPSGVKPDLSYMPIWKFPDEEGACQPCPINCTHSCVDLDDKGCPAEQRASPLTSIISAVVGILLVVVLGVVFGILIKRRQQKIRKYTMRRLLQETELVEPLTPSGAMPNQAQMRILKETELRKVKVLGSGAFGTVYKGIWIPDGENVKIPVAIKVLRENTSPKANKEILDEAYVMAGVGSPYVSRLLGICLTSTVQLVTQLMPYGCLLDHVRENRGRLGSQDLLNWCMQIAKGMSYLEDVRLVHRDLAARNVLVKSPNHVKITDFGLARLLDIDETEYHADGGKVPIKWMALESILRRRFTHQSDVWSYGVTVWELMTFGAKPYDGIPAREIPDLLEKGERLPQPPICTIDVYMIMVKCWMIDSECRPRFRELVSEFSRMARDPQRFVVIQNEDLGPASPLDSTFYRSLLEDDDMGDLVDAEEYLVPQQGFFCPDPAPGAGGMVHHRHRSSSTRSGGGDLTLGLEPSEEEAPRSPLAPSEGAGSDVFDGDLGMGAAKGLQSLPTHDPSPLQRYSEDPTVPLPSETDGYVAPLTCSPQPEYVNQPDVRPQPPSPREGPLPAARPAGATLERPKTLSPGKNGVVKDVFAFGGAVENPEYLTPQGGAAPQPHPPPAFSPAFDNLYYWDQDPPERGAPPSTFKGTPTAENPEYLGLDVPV

What is called viability is a read-out of living cells in per cent, often relative to untreated cells. As usually defined, the inhibition is the relative decrease from the control value, in per cent. In the case of `CCNC(=O)CC1C(=O)N(c2ccccc2)C(=O)N1Cc1ccc(OC)cc1` (stereo not given), the viability is 94.5% in test [1]; 94.5% (inactive) in test [3]; 91.9% (inactive) in test [4]; 94.8% (inactive) in test [5]; 89.1% in test [6] (setting [9]); 94.8% in test [6] (setting [10]). For the same compound, the Her2 level in test [2] is 100% (inactive). Besides, the differential viability (reversal) in test [6] (H69AR cells + 2 uM doxorubicin) is 5.68% (inactive). For the same compound, the inhibition in test [7] is -3.68% (inactive); in test [8], -2.91% (inactive).

Take `Cn1ccnc1SCCC#N`: the viability in test [1] was 100%; in test [3], 100% (inactive); in test [4] it was 92.5% (inactive); in test [5], 99% (inactive); in test [6] (setting [9]), 97.3%; in test [6] (setting [10]), 99%. The Her2 level in test [2] was 89.5% (inactive). Besides, in test [6] (H69AR cells + 2 uM doxorubicin), the differential viability (reversal) is 1.65% (inactive). Further, the inhibition in test [7] was -2% (inactive); in test [8], 11% (inactive).

As for `C=C(Cl)COC(=O)[C@H]1C2C=CC(C2)C1C(=O)O` (stereo not given in full), the viability in test [1] is 99.5%; in test [3], 99.5% (inactive); in test [4], 106% (inactive); in test [5], 101% (inactive); in test [6] (setting [9]), 98%; in test [6] (setting [10]), 101%. The Her2 level in test [2] is 120% (inactive). The differential viability (reversal) in test [6] (H69AR cells + 2 uM doxorubicin) is 3.48% (inactive). Besides, the inhibition in test [7] was -2.8% (inactive); in test [8], -6.67% (inactive).

Turning to `CC(NC(=O)c1ccco1)C(c1cccs1)N1CCN(c2ccc(F)cc2)CC1` (stereo not given), the viability in test [1] is 96%; in test [3], 96% (inactive); in test [4] it was 67.9% (inactive); in test [5], 86.2% (inactive); in test [6] (setting [9]), 102%; in test [6] (setting [10]), 86.2%. In test [2], the Her2 level was 89% (inactive). In test [6] (H69AR cells + 2 uM doxorubicin), the differential viability (reversal) is -15.7% (inactive). In addition, the inhibition in test [7] is -4.13% (inactive); in test [8], 0.16% (inactive).

In the case of `CCCCc1ccc(NC(=O)c2c(C)noc2C)cc1`, the viability in test [1] is 105%; in test [3] it was 105% (inactive); in test [4], 96% (inactive); in test [5], 89.4% (inactive); in test [6] (setting [9]), 89.3%; in test [6] (setting [10]), 89.4%. Moreover, the Her2 level in test [2] is 94.5% (inactive). Further, in test [6] (H69AR cells + 2 uM doxorubicin), the differential viability (reversal) is 0.065% (inactive). In addition, the values for the inhibition in test [7] and in test [8] were -3.68% (inactive) and 4.43% (inactive), respectively.

As for `FC(F)(F)c1nnc2ccc(NCn3nnc4ccccc43)nn12`, the viability is 102% in test [1]; 102% (inactive) in test [3]; 83.1% (inactive) in test [4]; 92.9% (inactive) in test [5]; 88% in test [6] (setting [9]); 92.9% in test [6] (setting [10]). Further, the Her2 level in test [2] is 89.5% (inactive). Also, the differential viability (reversal) in test [6] (H69AR cells + 2 uM doxorubicin) was 4.94% (inactive). The inhibition is -4.61% (inactive) in test [7] and -1.75% (inactive) in test [8].

Take `O=C(CSc1nnc(-c2ccco2)c(-c2ccco2)n1)Nc1ccccc1`: the viability in test [1] is 102%; in test [3], 102% (inactive); in test [4], 89.2% (inactive); in test [5], 77.6% (inactive); in test [6] (setting [9]) it was 89.8%; in test [6] (setting [10]), 77.6%. Moreover, the Her2 level in test [2] is 64% (inactive). Moreover, the differential viability (reversal) in test [6] (H69AR cells + 2 uM doxorubicin) was -12.2% (inactive). For the same compound, the inhibition in test [7] is 2.63% (inactive); in test [8], 9.03% (inactive).

In the case of `CSC1=C(C#N)C(c2ccc(Cl)cc2)C2=C(CC(C)(C)CC2=O)N1` (stereo not given), the viability in test [1] was 102%; in test [3], 102% (inactive); in test [4], 72.1% (inactive); in test [5] it was 66% (inactive); in test [6] (setting [9]), 33.6%; in test [6] (setting [10]) it was 66%. The Her2 level in test [2] is 95% (inactive). The differential viability (reversal) in test [6] (H69AR cells + 2 uM doxorubicin) is 32.4% (inactive). Moreover, the inhibition in test [7] is -3.92% (inactive); in test [8] it was -1.48% (inactive).

Consider `COc1cc(C)c(N)cc1C(C)C`, for which the viability was 103% in test [1]; 103% (inactive) in test [3]; 89.2% (inactive) in test [4]; 94.1% (inactive) in test [5]; 92.8% in test [6] (setting [9]); 94.1% in test [6] (setting [10]). In test [2], the Her2 level is 91% (inactive). Besides, the differential viability (reversal) in test [6] (H69AR cells + 2 uM doxorubicin) is 1.33% (inactive). In addition, the inhibition in test [7] was -2.93% (inactive); in test [8] it was -0.82% (inactive).

On to `CCC(=O)N1CCN=C1SCc1ccc(Cl)cc1`, for which the viability in test [1] was 90%; in test [3], 90% (inactive); in test [4], 77.3% (inactive); in test [5], 95.1% (inactive); in test [6] (setting [9]), 84.3%; in test [6] (setting [10]), 95.1%. The Her2 level in test [2] was 93.5% (inactive). In test [6] (H69AR cells + 2 uM doxorubicin), the differential viability (reversal) is 10.8% (inactive). The inhibition in test [7] is 1.04% (inactive); in test [8], 31.5% (active).

As to `O=C(NCc1ccccn1)c1cccs1`, the viability in test [1] is 97%; in test [3] it was 97% (inactive); in test [4], 92.4% (inactive); in test [5], 105% (inactive); in test [6] (setting [9]) it was 92.8%; in test [6] (setting [10]), 105%. Besides, the Her2 level in test [2] was 80.5% (inactive). In test [6] (H69AR cells + 2 uM doxorubicin), the differential viability (reversal) was 11.9% (inactive). Also, the inhibition in test [7] is -7.43% (inactive); in test [8] it was 4.1% (inactive).

With `Cc1nc2ccc(N3C(=O)CCC3=O)cc2[nH]1`, the viability in test [1] is 100%; in test [3], 100% (inactive); in test [4], 97.6% (inactive); in test [5] it was 103% (inactive); in test [6] (setting [9]) it was 95.2%; in test [6] (setting [10]), 103%. The Her2 level in test [2] is 101% (inactive). In test [6] (H69AR cells + 2 uM doxorubicin), the differential viability (reversal) was 7.96% (inactive). The inhibition in test [7] was -5.07% (inactive); in test [8], -1.45% (inactive).

Consider `O=C(Nc1ccc(OC(=O)c2ccco2)cc1)c1ccco1`, for which the viability in test [1] is 96.5%; in test [3], 96.5% (inactive); in test [4], 103% (inactive); in test [5] it was 85.3% (inactive); in test [6] (setting [9]) it was 95.7%; in test [6] (setting [10]), 85.3%. Besides, the Her2 level in test [2] is 99.5% (inactive). Besides, the differential viability (reversal) in test [6] (H69AR cells + 2 uM doxorubicin) was -10.4% (inactive). Besides, the values for the inhibition in test [7] and in test [8] were -5.73% (inactive) and -10.5% (inactive), respectively.

For `C=CCn1c(SCC(=O)NC2CCCCC2)nnc1-c1sc(N)nc1C`, the viability in test [1] was 99.5%; in test [3] it was 99.5% (inactive); in test [4] it was 110% (inactive); in test [5], 95.8% (inactive); in test [6] (setting [9]) it was 94.9%; in test [6] (setting [10]), 95.8%. Further, in test [2], the Her2 level is 102% (inactive). For the same compound, the differential viability (reversal) in test [6] (H69AR cells + 2 uM doxorubicin) was 0.86% (inactive). Further, the figures for the inhibition in test [7] and in test [8] were -2.8% (inactive) and -1.45% (inactive), respectively.

`CCNC(=O)N(C(=O)NCC)n1c(C)nnc1C`: the viability in test [1] is 100%; in test [3], 100% (inactive); in test [4], 105% (inactive); in test [5], 104% (inactive); in test [6] (setting [9]), 85.3%; in test [6] (setting [10]), 104%. For the same compound, the Her2 level in test [2] was 90% (inactive). Further, in test [6] (H69AR cells + 2 uM doxorubicin), the differential viability (reversal) is 18.7% (inactive). Moreover, the results for the inhibition in test [7] and in test [8] were -5.33% (inactive) and 1.48% (inactive), respectively.

For the compound `O=C(C1CCC1)N1CCc2cc(S(=O)(=O)Nc3ccc4c(c3)OCO4)ccc21`, the viability in test [1] is 85.5%; in test [3], 85.5% (inactive); in test [4], 70.1% (inactive); in test [5], 91.6% (inactive); in test [6] (setting [9]), 73.8%; in test [6] (setting [10]) it was 91.6%. For the same compound, in test [2], the Her2 level is 76% (inactive). Moreover, the differential viability (reversal) in test [6] (H69AR cells + 2 uM doxorubicin) is 17.8% (inactive). Besides, the inhibition in test [7] was -6.27% (inactive); in test [8], -5.08% (inactive).

(Values after PubChem BioAssay.)
